Measurements taken from ChEMBL document CHEMBL1143978, “Novel 1,3,4-thiadiazolium-2-phenylamine chlorides derived from natural piperine as trypanocidal agents: chemical and biological studies” (Bioorg Med Chem, 2008).

Tests used:
Trypanosoma cruzi [1] = assay: Antiparasitic activity against Trypanosoma cruzi Y epimastigote; type: functional, organism-based
Method in brief: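 Y-strain epimastigotes (1×10^5 cells) grown in BHI with hemin, folic acid and 5% heat-inactivated FCS at 28 °C, with or without compound. DMSO final was 0.05%, and controls contained the same DMSO. After 7 days, live parasites were counted directly in a Neubauer chamber. IC50 is the mean of triplicate experiments.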

[2] = Cytotoxicity against mouse macrophages after 72 hrs; type: cell-based, Macrophage; settings: read-out: LD50
Method in brief: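 Murine peritoneal macrophages seeded at 1.10⁶ cells/well in RPMI with 10% FCS and allowed to attach 24 h at 37 °C. Exposed 72 h to compounds in DMSO (final solvent at most 0.05%). Washed with PBS, trypan blue added (final 0.01%), and 200 cells counted in a Neubauer chamber for membrane permeability. IC50 is the mean of triplicate experiments.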

Trypanosoma cruzi [3] = assay: Antiparasitic activity against Trypanosoma cruzi Y trypomastigotes; type: functional, organism-based
Trypanosoma cruzi [4] = assay: Antiparasitic activity against Trypanosoma cruzi Y amastigotes; type: functional, organism-based
Method in brief: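 Resident peritoneal macrophages from uninfected BALB/c mice, once adhered, infected with T. cruzi metacyclic trypomastigotes at 10:1 parasite/macrophage for 1 h at 37 °C, 5% CO2. Free parasites washed off with PBS, then 72 h with compound at […]. Methanol-fixed, Giemsa-stained. 200 cells counted in triplicate for % infected cells, amastigotes per macrophage and endocytic index.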

| Structure (SMILES) | IC50 (Trypanosoma cruzi [1]) [µM] | CC50 at 72 h [2] [µM] | IC50 (Trypanosoma cruzi [3]) [µM] | IC50 (Trypanosoma cruzi [4]) [µM] |
| --- | --- | --- | --- | --- |
| O=[N+]([O-])c1cc2c(cc1/C=C/c1sc(Nc3ccccc3)n[n+]1-c1ccccc1)OCO2 | 0.64 | 1.08 | – | – |
| c1ccc(Nc2n[n+](-c3ccccc3)c(CCCCc3ccc4c(c3)OCO4)s2)cc1 | 31.5 | – | – | – |
| O=[N+]([O-])c1cc2c(cc1CCc1sc(Nc3ccccc3)n[n+]1-c1ccccc1)OCO2 | 40.8 | – | – | – |
| c1ccc(Nc2n[n+](-c3ccccc3)c(CCc3ccc4c(c3)OCO4)s2)cc1 | 83.4 | – | – | – |
| O=[N+]([O-])c1cc2c(cc1-c1sc(Nc3ccccc3)n[n+]1-c1ccccc1)OCO2 | 13.4 | 6.62 | – | – |
| c1ccc(Nc2n[n+](-c3ccccc3)c(-c3ccc4c(c3)OCO4)s2)cc1 | 113 | – | – | – |
| O=[N+]([O-])c1cc2c(cc1CCCCc1sc(Nc3ccccc3)n[n+]1-c1ccccc1)OCO2 | 45.2 | – | – | – |
| C(/C=C/c1sc(Nc2ccccc2)n[n+]1-c1ccccc1)=C\c1ccc2c(c1)OCO2 | 10.8 | 38.6 | 6.7 | 1.35 |
| C(=C\c1sc(Nc2ccccc2)n[n+]1-c1ccccc1)/c1ccc2c(c1)OCO2 | 4.13 | 1.95 | – | – |
| O=C(Cn1ccnc1[N+](=O)[O-])NCc1ccccc1 [BENZNIDAZOLE] | – | – | 6.61 | 2.51 |
| O=C(/C=C/C=C/c1ccc2c(c1)OCO2)N1CCCCC1 [PIPERINE] | 7.31 | 20 | – | 4.91 |
